CHO parental Ca – signal in parental CHO cells, OX1R antagonist counter-screen | parental CHO-K1, ATP-induced calcium, Fluo-8 fluorescence | 330,000 tested, 0.63% active | inhibition, % at 5.6 µM | AID 463079;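 active means inhibition above that plate's mean sample inhibition plus 3 SD, cut at about 26% in these data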;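 further: 0% = ATP-challenged DMSO wells and 100% = DMSO wells without ATP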
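Test system: untransfected parental CHO cell line; also added: ATP stimulus; dosing: 5.6 µM, single dose; signal: calcium-sensitive Fluo-8 fluorescence; measure: percent inhibition of ATP-evoked calcium rise, normalized to controls; benchmarks: low control ATP plus DMSO, high control DMSO only; replication: one well per compound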
GPR7 antag – antagonists of human GPR7 (neuropeptides B/W receptor 1); P48145; GPR7-expressing cells, fluorescence antagonist assay; inhibition, % at 4.4 µM; 290,000 tested, 1.1% active; AID 1861; in the data active means inhibition above about 16%, passing the limit was not always enough;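 further: cells stimulated with the agonist NPW; 0% = agonist with vehicle and 100% = vehicle without agonist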
OX1R antag-1 – blocks the human orexin 1 receptor | inhibition, % at 6.6 µM | O43613 | 330,000 tested, 1.8% active | OX1R-expressing cells, FRET antagonist read-out; in the data active means inhibition mostly above about 38%, no sharp cut-off; inactive means mostly below about 40%;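 further: 0% = agonist challenge alone and 100% = reference antagonist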
Target sequence (O43613 whole entry, looked up): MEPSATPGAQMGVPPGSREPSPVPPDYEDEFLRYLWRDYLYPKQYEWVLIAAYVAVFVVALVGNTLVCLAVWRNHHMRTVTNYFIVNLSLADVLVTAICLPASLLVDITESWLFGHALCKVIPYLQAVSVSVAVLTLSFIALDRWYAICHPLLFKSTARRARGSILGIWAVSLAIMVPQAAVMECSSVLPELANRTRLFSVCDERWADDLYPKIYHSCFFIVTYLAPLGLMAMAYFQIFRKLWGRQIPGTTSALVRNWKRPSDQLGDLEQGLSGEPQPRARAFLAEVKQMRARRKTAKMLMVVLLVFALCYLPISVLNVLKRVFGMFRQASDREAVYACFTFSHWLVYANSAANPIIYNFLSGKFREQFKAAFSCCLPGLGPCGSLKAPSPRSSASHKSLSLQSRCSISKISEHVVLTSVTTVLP
TAAR1 agonist – human TAAR1 agonism. CHO RD-HGA16 TAAR1, Fluo-8 calcium fluorescence; vehicle wells 0%, saturating PEA agonist 100%. activation, % at 3 µM. 360,000 tested, 0.99% active. AID 624467;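 active means activation above the mean activation of all test compounds in the run plus 3 SD, cut at about 38% in these data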
Target sequence (Q96RJ0 whole entry, looked up): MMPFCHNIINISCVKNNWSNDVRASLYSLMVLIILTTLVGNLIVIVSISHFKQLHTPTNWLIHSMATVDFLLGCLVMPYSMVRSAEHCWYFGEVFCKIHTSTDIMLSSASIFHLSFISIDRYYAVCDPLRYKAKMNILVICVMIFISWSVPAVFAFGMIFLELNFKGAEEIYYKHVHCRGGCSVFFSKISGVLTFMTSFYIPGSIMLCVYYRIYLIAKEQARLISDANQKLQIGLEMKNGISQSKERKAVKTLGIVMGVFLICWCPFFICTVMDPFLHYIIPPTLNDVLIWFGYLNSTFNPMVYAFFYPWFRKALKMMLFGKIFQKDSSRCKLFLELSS
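Test system: RD-HGA16 (CHO) cells co-expressing Gα16 and hTAAR1 | Doses: Single dose, 3 µM | Schedule: 17-24 h seeding, 75 min 37 °C dye, 30 min RT | Evaluation: % activation from peak over basal fluorescence ratio, DMSO-to-PEA scaled | Technique: Kinetic Fluo-8 calcium fluorescence | Benchmarks: Low control DMSO, high control PEA (EC100)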
OX1R antag-2 – human HCRTR1 antagonism; O43613; CHO/OX1R cells, Fluo-8 calcium fluorescence, orexin A; inhibition, % at 5 µM; 330,000 tested, 0.43% active;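 active means inhibition above its plate's threshold, mean inhibition of all tested compounds on the plate plus 3 SD, cut at about 37% in these data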;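 further: 0% = orexin A challenge wells and 100% = SB-334867-A antagonist wells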
TAAR1 antag – human TAAR1 antagonism | inhibition, % at 3 µM | CHO RD-HGA16 TAAR1, Fluo-8 calcium fluorescence, antagonist | 360,000 tested, 1.5% active | AID 624466 | Q96RJ0;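 active means inhibition above a per-plate cutoff, the mean inhibition of test compounds on that plate plus 3 SD, cut at about 49% in these data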;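 further: 0% = DMSO plus EC80 beta-PEA response and 100% = DMSO alone without agonist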
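Assay system: RD-HGA16 CHO cells with stable hTAAR1 and Gα16 / Reagent: EC80 β-phenethylamine stimulus / Doses: 3 µM, single point / Timing: dye loading 75 min at 37 °C, then 30 min room temperature / Measured by: Fluo-8 intracellular calcium dye fluorescence, real-time kinetic reads / Controls: vehicle wells and EC80 agonist wells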
GPR7 antag conf – confirmation of human GPR7 antagonists; shares compounds with GPR7 antag; GPR7-expressing cells, calcium fluorescence antagonist mode; inhibition, % at 4.4 µM; 2,400 tested, 52% active; in the data active means inhibition above about 24%;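 further: stimulated with the GPR7 agonist NPW; 0% = agonist plus vehicle and 100% = vehicle alone without agonist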
MCHR1 antagonist – MCHR1 (human) antagonism in GPR7 counter-screen | shares compounds with GPR7 antag | MCHR1-expressing cells, fluorescence antagonist assay | inhibition, % at 4.4 µM | 2,400 tested, 62% active; in the data active means inhibition above about 22%;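 further: 0% = vehicle with agonist and 100% = vehicle without agonist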
The depositor's hits bear a star; · = not tested or not shown. Most compounds without a hit are left out; they make up all but 4.6% or so of the library.

SMILES	CHO parental Ca	GPR7 antag	OX1R antag-1	TAAR1 agonist	OX1R antag-2	TAAR1 antag	GPR7 antag conf	MCHR1 antagonist
COc1ccccc1N1CCN(C(=O)c2ccc(CN3CCOCC3)cc2)CC1	15.3	-4.0	7.6	0.0	-13.6	-0.2	·	·
COc1cccc(N2CCN(c3ccc([N+](=O)[O-])cn3)CC2)c1	-3.2	41.3*	11.1	8.7	-0.9	-1.7	40.2*	72.0*
Cc1cccc(C)c1-n1nnnc1C(c1ccnc2ccccc12)N1CCN(C(=O)OC(C)(C)C)CC1 (centres undefined)	·	·	·	0.4	·	-17.8	·	·
CC(=NNc1cc(C)c2ccccc2n1)c1ccccn1	·	·	·	15.2	·	38.3	·	·
Cc1ccc(C)c(SCC(=O)NC2CCS(=O)(=O)C2)c1 (centres undefined)	·	·	·	-0.4	·	-9.9	·	·
COc1ccc(N2C(=O)/C(=C3/C=CC=CN3C)SC2=S)cc1	-4.6	23.6*	20.9	6.2	-9.4	-4.0	-8.8	4.6
CCCCn1c(N)c(N(Cc2ccccc2OC)C(=O)COc2ccccc2C#N)c(=O)[nH]c1=O	-13.0	27.3*	12.3	0.2	-1.7	-14.2	1.8	2.9
O=C(O)c1ccc(CN2C(=O)c3ccc(Oc4ccc([N+](=O)[O-])cc4)cc3C2=O)cc1	-2.3	39.2*	12.8	1.9	2.1	4.0	12.1	16.5
O=C(CSc1nc(=O)n(CCCN2CCOCC2)c2c1CCCC2)Nc1cccc([N+](=O)[O-])c1	-10.6	·	17.2	3.4	-28.2	-5.7	·	·
CCOC(=O)N1CCN(C(=O)C(CC(C)C)NS(=O)(=O)c2ccc(C)cc2)CC1 (centres undefined)	-12.2	·	0.8	1.7	-0.2	6.6	·	·
COc1ccc(Oc2ccc(/C=C/C(=O)c3ccc(O)cc3)cc2[N+](=O)[O-])cc1	5.5	26.5*	43.3	1.5	4.7	30.1	77.3*	86.5*
CC(C)[C@H](NC(=O)c1cccs1)C(=O)N1CCC[C@H]1C(=O)NCc1ccccc1	·	·	·	1.0	·	-9.1	·	·
O=S(=O)(c1ccccc1)N1CCN(c2ncnc3sc(-c4ccccc4)cc23)CC1	·	-8.1	·	4.1	·	-3.9	·	·
CC(=O)Nc1ccc(S(=O)(=O)NCCC(=O)OC(C)C(=O)c2ccc(C)cc2)cc1 (centres undefined)	17.6	27.1*	34.7	5.2	-6.5	28.3	20.1	45.5*
O=C(CN1C(=O)COc2ccccc21)N1CCOCC1	-12.5	32.0*	9.5	2.7	1.4	-5.4	-2.8	-1.0
Clc1ccccc1Cc1noc(CN2CCN(Cc3ccccn3)CC2)n1	10.1	-1.2	16.6	1.2	-11.5	-8.9	·	·
Cc1ccccc1NC(=O)Nc1ccc(C(F)(F)F)cc1	24.7	54.5*	33.4	7.3	-0.3	-10.1	69.0*	52.4*
C/C(=N/NC(=O)CCc1ccccc1)c1ccc2c(c1)OCO2	·	25.7*	·	0.5	·	-18.9	2.1	-3.1
O=C(C(=O)N1CCC(CNS(=O)(=O)c2ccccc2)CC1)c1cc2ccccc2o1	·	·	·	3.6	·	-25.0	·	·
CN(C)S(=O)(=O)c1cccc(C(=O)NCC2CCCCC2)c1	-10.5	1.6	6.2	0.0	-25.6	-5.7	·	·
O=C(CCCc1c[nH]c2ccccc12)N1CCOCC1	-9.8	-10.6	18.8	11.6	-9.6	-1.4	·	·
CCc1ccc(C(=O)OCC(=O)c2c(N)n(CC(C)C)c(=O)n(C)c2=O)cc1	0.9	4.1	13.9	5.8	3.9	-9.1	·	·
CC1CC(C)CN(C(=O)c2ccc(S(=O)(=O)N3CC(C)CC(C)C3)cc2)C1 (centres undefined)	-19.8	25.1*	12.7	-6.0	-30.8	-2.4	23.8*	22.9*
C[C@H]1CCCCO[C@@H](CN(C)CC2CC2)[C@@H](C)CN([C@@H](C)CO)C(=O)c2cc(NS(=O)(=O)c3ccccc3)ccc2O1	·	·	·	-0.6	·	-0.7	·	·
C[C@@H]1COc2cc(N3CCCC3)ccc2S(=O)(=O)N1	·	·	·	-0.8	·	26.9	·	·
SMILES	CHO parental Ca	GPR7 antag	OX1R antag-1	TAAR1 agonist	OX1R antag-2	TAAR1 antag	GPR7 antag conf	MCHR1 antagonist
O=C(CCNS(=O)(=O)c1ccc(OC(F)(F)F)cc1)Nc1cccc(S(=O)(=O)N2CCCC2)c1	·	·	·	23.2	·	-0.6	·	·
CCOC(=O)C1CCCN(C(=O)c2cc(-c3ccco3)nc3ccccc23)C1 (centres undefined)	-18.5	·	12.2	3.5	-12.9	-0.4	·	·
COc1cc(OC)cc(C(=O)NCC2CCN(C(=O)C(=O)c3cccs3)CC2)c1	·	·	·	0.1	·	-0.3	·	·
Cc1ccc(CS(=O)(=O)c2ncc(Cl)c(C(=O)Nc3ccc(OC(F)F)cc3)n2)cc1	59.1*	42.6*	24.6	-1.4	51.0*	27.6	83.9*	96.4*
CCc1cc(C(=O)Nc2ccc(OC)nc2)sc1C	-2.2	·	31.2	2.2	-6.4	6.4	·	·
COc1ccccc1Nc1ccc([N+](=O)[O-])cc1N	-9.8	-3.3	16.2	6.9	-26.2	11.4	·	·
CN1CCC(NCCC(c2ccc(F)cc2)c2ccc(Cl)cc2)CC1 (centres undefined)	·	46.7*	·	15.3	·	18.9	42.8*	40.8*
O=C(CCN1CCc2ccccc2C1)c1ccc2c(c1)OCCO2	-11.4	23.2*	10.9	·	-36.0	·	12.1	22.2*
CCN1C(=O)C(CC(=O)Nc2ccc(F)cc2)N(CCCN2CCN(c3ccc(F)cc3)CC2)C1=S (centres undefined)	-2.8	33.3*	8.8	29.7	-7.3	52.8*	28.7*	62.1*
Cc1cccc(C(=O)N(CCc2ccccc2)Cc2ccccc2)c1[N+](=O)[O-]	29.9	24.1*	40.1	27.5	2.6	-15.7	24.4*	66.9*
Cc1ccc(NC(Cc2cc(C)no2)c2ccccc2)cc1 (centres undefined)	-15.0	40.5*	19.0	21.2	-18.5	-6.6	34.2*	12.4
COC1=CC(=O)C=C(OC)C1(O)CC(C)=O	·	·	·	1.9	·	-18.8	·	·
CCOc1ccccc1-c1ccc2nccn2c1	·	·	·	-0.2	·	9.7	·	·
CCOc1ccc(C2Oc3nc(SC)nnc3-c3ccccc3N2C(C)=O)cc1OC (centres undefined)	-4.5	-3.4	19.3	1.4	-4.6	-26.3	·	·
COc1cc(CN(CCN(C)C)Cc2ccccc2)ccc1OCc1ccccc1	-16.0	43.7*	-6.0	24.1	-20.4	-8.7	56.9*	34.4*

Screening data deposited in PubChem BioAssay by The Scripps Research Institute Molecular Screening Center.
